ChEMBL document CHEMBL4673221, “Furanoflavones pongapin and lanceolatin B blocks the cell cycle and induce senescence in CYP1A1-overexpressing breast cancer cells” (Bioorg Med Chem, 2018)

Key:
MCF7 = assay: Induction of cell cycle arrest in human MCF7 over expressing CYP1A cells assessed as accumulation at S phase incubated for 24 hrs by PI staining based flow cytometric analysis (reference value: 20.1%); format: functional
Cytochrome P450 3A4 = Cytochrome P450 3A4 (Homo sapiens, UniProt P08684); assay: Inhibition of human CYP3A4 expressed in Sacchrosomes using dibenzylfluorescein as substrate by fluorescence based assay; format: ADME
Cytochrome P450 2E1 = Cytochrome P450 2E1 (Homo sapiens, UniProt P05181); assay: Inhibition of human CYP2E1 expressed in Sacchrosomes by fluorescence based assay; format: ADME
Cytochrome P450 2D6 = Cytochrome P450 2D6 (Homo sapiens, UniProt P10635); assay: Inhibition of human CYP2D6 expressed in Sacchrosomes using 7-ethoxy-methyloxy-3-cyanocoumarin as substrate by fluorescence based assay; format: ADME
Cytochrome P450 2C19 = Cytochrome P450 2C19 (Homo sapiens, UniProt P33261); assay: Inhibition of human CYP2C19 expressed in Sacchrosomes using 3-cyano-7-ethoxycoumarin as substrate by fluorescence based assay; format: ADME
Cytochrome P450 2C8 = biological target: T1, Cytochrome P450 2C8 (Homo sapiens, UniProt P10632); assay: Inhibition of human CYP2C8 expressed in Sacchrosomes by fluorescence based assay; format: ADME
T1 sequence (P10632 whole entry): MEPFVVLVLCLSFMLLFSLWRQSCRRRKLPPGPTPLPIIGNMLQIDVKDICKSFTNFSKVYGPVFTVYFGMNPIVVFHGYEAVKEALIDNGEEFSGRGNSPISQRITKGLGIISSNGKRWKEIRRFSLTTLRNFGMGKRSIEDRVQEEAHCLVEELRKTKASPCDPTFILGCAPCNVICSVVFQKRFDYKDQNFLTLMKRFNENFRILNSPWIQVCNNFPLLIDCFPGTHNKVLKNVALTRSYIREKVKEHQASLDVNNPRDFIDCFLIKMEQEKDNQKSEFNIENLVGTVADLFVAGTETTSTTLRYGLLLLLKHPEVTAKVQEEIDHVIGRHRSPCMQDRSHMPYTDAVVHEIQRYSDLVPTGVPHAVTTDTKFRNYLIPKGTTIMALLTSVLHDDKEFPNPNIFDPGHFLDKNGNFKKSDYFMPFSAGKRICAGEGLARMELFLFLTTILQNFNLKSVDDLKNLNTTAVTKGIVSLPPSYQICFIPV

Cytochrome P450 1A2 = biological target: T2, Cytochrome P450 1A2 (Homo sapiens, UniProt P05177); assay: Inhibition of human CYP1A2 expressed in Sacchrosomes using 3-cyano-7-ethoxycoumarin as substrate by fluorescence based assay; format: ADME
T2 sequence (P05177 whole entry): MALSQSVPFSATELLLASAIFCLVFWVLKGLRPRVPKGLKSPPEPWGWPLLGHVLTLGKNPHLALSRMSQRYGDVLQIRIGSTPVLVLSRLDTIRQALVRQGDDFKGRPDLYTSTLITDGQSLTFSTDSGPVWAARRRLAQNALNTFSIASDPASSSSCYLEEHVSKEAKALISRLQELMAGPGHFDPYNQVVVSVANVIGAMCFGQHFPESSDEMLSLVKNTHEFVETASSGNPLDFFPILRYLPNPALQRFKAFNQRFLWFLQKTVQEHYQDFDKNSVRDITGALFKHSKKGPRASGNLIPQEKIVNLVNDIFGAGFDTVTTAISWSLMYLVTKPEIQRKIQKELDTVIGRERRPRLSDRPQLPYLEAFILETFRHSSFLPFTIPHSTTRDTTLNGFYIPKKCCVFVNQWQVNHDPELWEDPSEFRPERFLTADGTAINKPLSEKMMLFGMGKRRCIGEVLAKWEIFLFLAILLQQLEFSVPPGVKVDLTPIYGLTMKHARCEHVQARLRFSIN

Cytochrome P450 1B1 [1] = biological target: T3, Cytochrome P450 1B1 (Homo sapiens, UniProt Q16678); assay: Inhibition of human CYP1B1 expressed in human HEK293 cells using 7-ethoxyresorufin as substrate preincubated for 30 mins followed by substrate additon and measured after 60 mins by fluorescence based assay; format: ADME, cell-based
T3 sequence (Q16678 whole entry): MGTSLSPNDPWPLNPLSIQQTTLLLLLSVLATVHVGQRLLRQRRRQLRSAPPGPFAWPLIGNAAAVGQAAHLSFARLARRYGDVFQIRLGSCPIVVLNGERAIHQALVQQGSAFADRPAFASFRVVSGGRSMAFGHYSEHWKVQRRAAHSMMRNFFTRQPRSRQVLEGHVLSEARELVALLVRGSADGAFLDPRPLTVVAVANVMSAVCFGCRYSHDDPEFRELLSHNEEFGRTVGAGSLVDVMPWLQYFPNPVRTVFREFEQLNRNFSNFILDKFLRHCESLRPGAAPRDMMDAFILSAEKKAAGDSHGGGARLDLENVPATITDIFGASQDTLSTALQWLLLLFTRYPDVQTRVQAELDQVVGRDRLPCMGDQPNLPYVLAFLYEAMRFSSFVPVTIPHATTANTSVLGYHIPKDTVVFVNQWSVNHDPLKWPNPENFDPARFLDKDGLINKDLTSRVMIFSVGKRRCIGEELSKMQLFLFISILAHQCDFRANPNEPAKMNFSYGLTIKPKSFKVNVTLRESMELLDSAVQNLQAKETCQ
Procedure, shortened: (§1)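 The assay used live recombinant human HEK293 cells grown in suspension, each cell line expressing a single CYP (CYP1A1 or CYP1B1). Percent inhibition was read at 10 μM, and IC50 values were determined. Values are mean ± SD of three independent experiments. Alpha-naphthoflavone served as the reference inhibitor.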

Cytochrome P450 1A1 [2] = biological target: T4, Cytochrome P450 1A1 (Homo sapiens, UniProt P04798); assay: Inhibition of human CYP1A1 expressed in human HEK293 cells using 7-ethoxyresorufin as substrate preincubated for 30 mins followed by substrate additon and measured after 60 mins by fluorescence based assay; format: cell-based; procedure, shortened: as §1
T4 sequence (P04798 whole entry): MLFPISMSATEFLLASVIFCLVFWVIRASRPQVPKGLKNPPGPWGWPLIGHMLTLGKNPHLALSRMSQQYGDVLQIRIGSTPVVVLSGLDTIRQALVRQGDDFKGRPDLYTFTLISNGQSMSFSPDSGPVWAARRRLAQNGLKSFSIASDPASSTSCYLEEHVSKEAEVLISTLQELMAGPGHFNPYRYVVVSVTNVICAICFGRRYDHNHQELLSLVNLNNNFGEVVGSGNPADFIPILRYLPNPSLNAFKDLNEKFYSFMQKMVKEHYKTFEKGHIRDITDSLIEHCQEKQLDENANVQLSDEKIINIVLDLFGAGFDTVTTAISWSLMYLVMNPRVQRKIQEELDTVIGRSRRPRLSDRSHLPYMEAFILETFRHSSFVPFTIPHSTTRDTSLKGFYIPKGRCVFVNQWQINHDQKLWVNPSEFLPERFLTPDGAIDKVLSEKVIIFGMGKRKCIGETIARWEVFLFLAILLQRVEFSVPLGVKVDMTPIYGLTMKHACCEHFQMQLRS

Cytochrome P450 1B1 [3] = biological target: T3, Cytochrome P450 1B1; assay: Inhibition of human CYP1B1 expressed in sacchrosomes using 7-ethoxyresorufin as substrate by fluorescence based assay; format: ADME
Procedure, shortened: (§2)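 Enzymes were microsomal preparations isolated from recombinant baker's yeast (Sacchrosomes). Compounds were screened at 10 μM for percent inhibition, and IC50 values were also determined. Values are mean ± SD of three independent experiments. Alpha-naphthoflavone served as the positive control.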

Cytochrome P450 1A1 [4] = biological target: T4, Cytochrome P450 1A1; assay: Inhibition of human CYP1A1 expressed in sacchrosomes using 7-ethoxyresorufin as substrate by fluorescence based assay; procedure, shortened: as §2

Cytochrome P450 3A4, sequence (P08684 whole entry): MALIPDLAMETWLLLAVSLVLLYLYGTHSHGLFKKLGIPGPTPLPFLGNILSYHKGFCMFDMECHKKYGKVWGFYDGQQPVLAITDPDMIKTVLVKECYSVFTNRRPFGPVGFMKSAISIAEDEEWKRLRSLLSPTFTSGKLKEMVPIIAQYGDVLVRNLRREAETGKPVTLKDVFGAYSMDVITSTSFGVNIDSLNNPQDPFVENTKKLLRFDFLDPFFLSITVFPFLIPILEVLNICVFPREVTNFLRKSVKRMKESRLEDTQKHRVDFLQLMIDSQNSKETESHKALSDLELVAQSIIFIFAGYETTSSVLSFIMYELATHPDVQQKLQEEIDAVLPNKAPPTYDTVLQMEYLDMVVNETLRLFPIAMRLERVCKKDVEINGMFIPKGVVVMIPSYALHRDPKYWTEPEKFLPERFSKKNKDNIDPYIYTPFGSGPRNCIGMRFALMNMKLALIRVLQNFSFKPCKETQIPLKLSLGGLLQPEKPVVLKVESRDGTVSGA
Cytochrome P450 2E1, sequence (P05181 whole entry): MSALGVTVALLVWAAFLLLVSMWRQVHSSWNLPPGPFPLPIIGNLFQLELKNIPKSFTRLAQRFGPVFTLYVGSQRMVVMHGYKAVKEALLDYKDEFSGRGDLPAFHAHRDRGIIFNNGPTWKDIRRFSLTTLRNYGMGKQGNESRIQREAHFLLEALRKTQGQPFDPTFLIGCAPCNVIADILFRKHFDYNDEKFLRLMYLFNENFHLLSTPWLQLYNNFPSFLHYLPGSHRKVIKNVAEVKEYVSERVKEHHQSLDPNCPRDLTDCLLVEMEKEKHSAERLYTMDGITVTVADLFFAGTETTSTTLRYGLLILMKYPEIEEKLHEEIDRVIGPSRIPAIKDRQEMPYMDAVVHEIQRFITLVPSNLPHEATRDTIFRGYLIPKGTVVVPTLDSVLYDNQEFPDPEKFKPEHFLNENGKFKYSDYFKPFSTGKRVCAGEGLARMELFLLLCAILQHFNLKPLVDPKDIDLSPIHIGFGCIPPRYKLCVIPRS
Cytochrome P450 2C19, sequence (P33261 whole entry): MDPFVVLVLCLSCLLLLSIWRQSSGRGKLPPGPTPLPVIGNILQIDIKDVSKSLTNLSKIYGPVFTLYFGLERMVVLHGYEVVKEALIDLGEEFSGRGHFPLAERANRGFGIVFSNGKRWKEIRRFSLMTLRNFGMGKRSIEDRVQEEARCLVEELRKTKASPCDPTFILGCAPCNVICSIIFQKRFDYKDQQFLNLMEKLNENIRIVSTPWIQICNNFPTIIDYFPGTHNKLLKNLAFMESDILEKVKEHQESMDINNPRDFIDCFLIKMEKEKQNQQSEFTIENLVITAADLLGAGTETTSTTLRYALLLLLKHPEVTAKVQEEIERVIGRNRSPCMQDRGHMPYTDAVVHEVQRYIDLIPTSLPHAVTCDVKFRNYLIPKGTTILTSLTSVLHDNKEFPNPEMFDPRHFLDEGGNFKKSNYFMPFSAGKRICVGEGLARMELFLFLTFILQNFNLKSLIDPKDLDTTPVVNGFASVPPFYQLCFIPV
Cytochrome P450 2D6, sequence (P10635 whole entry): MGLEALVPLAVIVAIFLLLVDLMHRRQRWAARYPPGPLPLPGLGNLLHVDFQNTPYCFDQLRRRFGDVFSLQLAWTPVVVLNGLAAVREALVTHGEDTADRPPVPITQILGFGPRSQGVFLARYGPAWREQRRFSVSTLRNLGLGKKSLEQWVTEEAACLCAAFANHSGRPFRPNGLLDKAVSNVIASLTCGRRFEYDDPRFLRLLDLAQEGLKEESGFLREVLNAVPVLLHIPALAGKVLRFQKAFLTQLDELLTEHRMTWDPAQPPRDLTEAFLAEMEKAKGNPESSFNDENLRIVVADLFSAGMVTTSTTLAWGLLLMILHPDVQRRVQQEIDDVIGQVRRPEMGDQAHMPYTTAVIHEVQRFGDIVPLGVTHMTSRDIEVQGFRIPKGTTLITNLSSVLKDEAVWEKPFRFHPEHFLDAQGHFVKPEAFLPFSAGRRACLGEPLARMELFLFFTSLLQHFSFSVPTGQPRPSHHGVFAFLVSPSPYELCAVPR

## O=c1cc(-c2ccccc2)oc2c1ccc1occc12 [LANCEOLATIN B]
MCF7
  Activity: 7.1%
Cytochrome P450 3A4
  IC50: > 20000 nM
Cytochrome P450 2E1
  IC50: > 20000 nM
Cytochrome P450 2D6
  IC50: > 20000 nM
Cytochrome P450 2C19
  IC50: > 20000 nM
Cytochrome P450 2C8
  IC50: > 20000 nM
Cytochrome P450 1A2
  IC50: 187 nM
Cytochrome P450 1B1 [1]
  IC50: 390 nM
Cytochrome P450 1A1 [2]
  IC50: 20 nM
Cytochrome P450 1B1 [3]
  IC50: 290 nM
Cytochrome P450 1A1 [4]
  IC50: 76 nM

## COc1c(-c2ccc3c(c2)OCO3)oc2c(ccc3occc32)c1=O [PONGAPIN]
MCF7
  Activity: 6.7%
Cytochrome P450 3A4
  IC50: > 20000 nM
Cytochrome P450 2E1
  IC50: > 20000 nM
Cytochrome P450 2D6
  IC50: > 20000 nM
Cytochrome P450 2C19
  IC50: > 20000 nM
Cytochrome P450 2C8
  IC50: > 20000 nM
Cytochrome P450 1A2
  IC50: 2500 nM
Cytochrome P450 1B1 [1]
  IC50: 1060 nM
Cytochrome P450 1A1 [2]
  IC50: 20 nM
Cytochrome P450 1B1 [3]
  IC50: 950 nM
Cytochrome P450 1A1 [4]
  IC50: 71 nM
